Test results from ChEMBL document CHEMBL1125359, “omega-[(4,6-Diphenyl-2-pyridyl)oxy]alkanoic acid derivatives: a new family of potent and orally active LTB4 antagonists” (J Med Chem, 1992).
pIC50: −log10 of the molar value.

How the values were obtained:
[1] = molecular target: T1, Leukotriene B4 receptor 1 (Homo sapiens, UniProt Q15722); test: Inhibition of LTB4-induced elastase release in human polymorphonuclear leukocytes; type: functional, cell-based
[2] = molecular target: T1, Leukotriene B4 receptor 1; test: Inhibition of [3H]-LTB4 binding to Leukotriene B4 receptor in the human polymorphonuclear leukocytes.
Method in brief: (§1)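 PMNs from normal donors' peripheral blood, isolated by dextran T500 sedimentation, Ficoll-Hypaque centrifugation and hypotonic lysis. Cells incubated with 0.5 nM [3H]LTB4 (173 Ci/mmol) for 15 min at 0 °C across a range of compound concentrations. Percent inhibition of specific binding measured; IC50 derived graphically, mean of three replicates, mostly on one cell preparation.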

[3] = molecular target: T1, Leukotriene B4 receptor 1; test: Inhibition of [3H]LTB4 binding to Leukotriene B4 receptor of human polymorphonuclear leukocytes; method in brief: as §1
[4] = molecular target: Leukotriene B4 receptor 1 (Cavia porcellus); test: Inhibition of [3H]LTB4 binding to Leukotriene B4 receptor in the guinea pig spleen membranes.

T1 sequence (Q15722 whole entry): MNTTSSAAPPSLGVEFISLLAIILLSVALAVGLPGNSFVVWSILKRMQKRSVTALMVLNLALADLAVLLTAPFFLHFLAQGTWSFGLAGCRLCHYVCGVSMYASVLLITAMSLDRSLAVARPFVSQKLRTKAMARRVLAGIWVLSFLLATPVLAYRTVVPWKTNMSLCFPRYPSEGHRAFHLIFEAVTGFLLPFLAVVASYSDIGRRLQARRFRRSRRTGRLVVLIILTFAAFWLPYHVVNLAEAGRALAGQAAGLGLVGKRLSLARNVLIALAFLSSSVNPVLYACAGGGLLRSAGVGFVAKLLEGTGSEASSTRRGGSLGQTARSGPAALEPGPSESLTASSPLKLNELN

`O=C(O)CCCCCCOc1cc(-c2ccccc2)cc(-c2ccccc2)n1` was tested. Which pIC50 [1] did it give?
Its pIC50 is 5.60.

And the pIC50 [2]?
The pIC50 was 7.82.

`CC(C)(CCCCCCOc1cc(-c2ccccc2)cc(-c2ccccc2)n1)C(=O)O` was tested. Which pIC50 [1] did it give?
Its pIC50 is 7.00.

What about the pIC50 [2] of the same compound?
Its pIC50 is 7.22.

With `NC(=O)CCCCCOc1cc(-c2ccccc2)cc(-c2ccccc2)n1` as the compound, how does the pIC50 [2] read?
Its pIC50 is 6.82.

`CC(CCCCOc1cc(-c2ccc3c(c2)OCO3)cc(-c2ccccc2Cl)n1)C(=O)O` (centres undefined) was tested. Which pIC50 [1] did it give?
Its pIC50 is 7.92.

What about the pIC50 [2] of the same compound?
Its pIC50 is 7.92.

How did the pIC50 [1] turn out when `CC(C)(CCCCOc1cc(-c2ccc(N)cc2)cc(-c2ccccc2)n1)C(=O)O` was run?
The pIC50 was 7.82.

What about the pIC50 [2] of the same compound?
Its pIC50 is 8.02.

Which results are given for `O=C(O)CCCCOc1cc(-c2ccccc2)cc(-c2ccccc2)n1`?
pIC50 [1]: 4.70; pIC50 [2]: 6.52

Which results are given for `CC(CCCCOc1cc(-c2ccc3c(c2)OCO3)cc(-c2ccccc2)n1)C(=O)O` (centres undefined)?
pIC50 [1]: 6.92; pIC50 [2]: 8.18

With `O=C(O)CCCCCOc1cc(-c2ccccc2)cc(-c2ccccc2)n1` as the compound, how does the pIC50 [1] read?
The pIC50 was 5.70.

What about the pIC50 [2] of the same compound?
The pIC50 was 7.52.

With `CC(CCCCOc1cc(-c2ccccc2)cc(-c2ccccc2)n1)C(=O)O` (centres undefined) as the compound, how does the pIC50 [1] read?
Its pIC50 is 7.66.

And the pIC50 [2]?
The pIC50 was 7.52.

How did the pIC50 [2] turn out when `O=C(O)CCCCCOc1cc(-c2ccc([N+](=O)[O-])cc2)cc(-c2ccccc2)n1` was run?
Its pIC50 is 6.22.

With `O=C(O)CCCCCOc1cc(-c2ccc3c(c2)OCO3)cc(-c2ccccc2)n1` as the compound, how does the pIC50 [1] read?
Its pIC50 is 5.70.

And the pIC50 [2]?
Its pIC50 is 8.22.

Which results are given for `O=C(O)CCCCCOc1cc(-c2ccccc2)cc(-c2ccc(F)cc2)n1`?
pIC50 [1]: < 5.00; pIC50 [2]: 7.52

What does the source list for `COC(=O)CCCCCOc1cc(-c2ccccc2)cc(-c2ccccc2)n1`?
pIC50 [1]: 6.00; pIC50 [2]: 7.00

`O=C(O)CCCCCOc1cc(-c2ccc(NC(=O)C(F)(F)F)cc2)cc(-c2ccccc2)n1` was tested. Which pIC50 [1] did it give?
The pIC50 was under 5.00.

Which results are given for `CC(C)(CCCCOc1cc(-c2ccccc2)cc(-c2ccccc2)n1)c1nnn[nH]1`?
pIC50 [1]: 8.10; pIC50 [2]: 7.70

`CC(CCCCOc1cc(-c2ccccc2)cc(-c2ccccc2Cl)n1)C(=O)O` (centres undefined) was tested. Which pIC50 [1] did it give?
The pIC50 was 7.40.

And the pIC50 [3]?
The pIC50 was 8.22.

How did the pIC50 [1] turn out when `O=C(O)CCCCCOc1cc(-c2ccccc2Cl)cc(-c2ccccc2)n1` was run?
The pIC50 was under 5.00.

`CC(CCCCOc1cc(-c2ccccc2)cc(-c2ccccc2F)n1)C(=O)O` (centres undefined) was tested. Which pIC50 [1] did it give?
The pIC50 was 7.15.

And the pIC50 [2]?
Its pIC50 is 7.74.

With `COc1ccc(/C=C/CCCCOc2ccc(C(=O)c3cccc(C(=O)O)c3)cc2CCC(=O)O)cc1` as the compound, how does the pIC50 [1] read?
Its pIC50 is 6.00.

What about the pIC50 [4] of the same compound?
The pIC50 was 8.70.
